Measurements published in ChEMBL document CHEMBL1125290, “Bis basic substituted diaminobenzobisthiazoles as potential antiarthritic agents” (1992).

Columns and labels:
Assay type in all cases: functional
Rattus norvegicus [1] = assay: Antiinflammatory activity against carrageenan induced rat paw edema (CPE), dosed orally
Summary of the method: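 Male Sprague–Dawley rats (150 ± 10 g), five per group. Compound or vehicle given orally in 0.5% methylcellulose 1 h before subplantar injection of 0.1 mL 1% carrageenan in saline into the right hind paw. Paw volume measured by mercury displacement before dosing and 3 h after carrageenan; the difference is the edema volume. ANOVA with Dunnett's t test.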

Rattus norvegicus [2] = assay: Antiinflammatory activity against D-adjuvant arthritis in uninjected rat paw at the dose of 50 mg/kg by oral administration
Summary of the method: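 Rat developing adjuvant arthritis screen with oral dosing on a prophylactic protocol. Percent change in body weight versus untreated animals was recorded as a preliminary toxicity sign. Significance was assessed against controls by two-tailed Student's t test, p < 0.05.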

Rattus norvegicus [3] = assay: Antiinflammatory activity against D-adjuvant arthritis in injected rat paw at the dose of 50 mg/kg by oral administration
Rattus norvegicus [4] = organism: Rattus norvegicus; assay: Antiinflammatory activity in D-adjuvant induced arthritis in rat measured by the change in body weight; set-up: concentration or dose not given beside the values

Compound | Inhibition (Rattus norvegicus [1]) | inhibition in vivo at 50 mg/kg (Rattus norvegicus [2]) | inhibition in vivo at 50 mg/kg (Rattus norvegicus [3]) | Activity (Rattus norvegicus [4])
O=C(CN1CCN(c2ccccc2)CC1)Nc1nc2cc3nc(NC(=O)CN4CCN(c5ccccc5)CC4)sc3cc2s1 | 0% | 56% | 40% | 1%
CN(C)CC(=O)Nc1nc2cc3nc(NC(=O)CN(C)C)sc3cc2s1 | 8% | 81% | 1% | -37%
CCN(CC)CC(=O)Nc1nc2c(s1)c(OC)cc1nc(NC(=O)CN(CC)CC)sc12 | 32% | 51% | 47% | 7%
CCOC(=O)c1c2nc(NC(=O)CN(CC)CC)sc2cc2sc(NC(=O)CN(CC)CC)nc12 | 32% | 0% | 7% | -9%
CC1CCC(NCC(=O)Nc2nc3cc4nc(NC(=O)CNC5CCC(C)C5)sc4cc3s2)C1 (stereo not drawn) | 11% | 30% | 11% | -7%
O=C(CNC1CC1)Nc1nc2cc3nc(NC(=O)CNC4CC4)sc3cc2s1 | 18% | 16% | 0% | 14%
CCOC(=O)c1c2sc(NC(=O)CN(CC)CC)nc2c(C)c2nc(NC(=O)CN(CC)CC)sc12 | 35% | 50% | 15% | -12%
O=C(CN1CCC(N2CCCCC2)CC1)Nc1nc2cc3nc(NC(=O)CN4CCC(N5CCCCC5)CC4)sc3cc2s1 | 0% | 38% | 46% | -3%
CC(=O)c1ccc(N2CCN(CC(=O)Nc3nc4cc5nc(NC(=O)CN6CCN(c7ccc(C(C)=O)cc7)CC6)sc5cc4s3)CC2)cc1 | 40% | 0% | 0% | -7%
CN(CC(=O)Nc1nc2cc3nc(NC(=O)CN(C)C4CCCC4)sc3cc2s1)C1CCCC1 | 6% | 3% | 21% | -18%
O=C(CN1CCN(Cc2ccccc2)CC1)Nc1nc2cc3nc(NC(=O)CN4CCN(Cc5ccccc5)CC4)sc3cc2s1 | 26% | 6% | 5% | -6%
O=C(CN1CCN(c2cccc(C(F)(F)F)c2)CC1)Nc1nc2cc3nc(NC(=O)CN4CCN(c5cccc(C(F)(F)F)c5)CC4)sc3cc2s1 | 0% | 73% | 39% | 4%
O=C(CN1CCN(c2ccccn2)CC1)Nc1nc2cc3nc(NC(=O)CN4CCN(c5ccccn5)CC4)sc3cc2s1 | 9% | 16% | 0% | -2%
CC1CCCCN1CC(=O)Nc1nc2cc3nc(NC(=O)CN4CCCCC4C)sc3cc2s1 (stereo not drawn) | 0% | 82% | 41% | 6%
O=C(CNC1CCCCCC1)Nc1nc2cc3nc(NC(=O)CNC4CCCCCC4)sc3cc2s1 | 0% | 59% | 6% | 1%
CCN(CC)CC(=O)Nc1nc2cc3nc(NC(=O)CN(CC)CC)sc3c([N+](=O)[O-])c2s1 | 23% | 12% | 11% | -16%
CC(C)NCC(=O)Nc1nc2cc3nc(NC(=O)CNC(C)C)sc3cc2s1 | 28% | 11% | 9% | 7%
CCN(CC)C(=O)CNc1nc2cc3nc(NCC(=O)N(CC)CC)sc3cc2s1 | 5% | 55% | 58% | -18%
CC1CCN(CC(=O)Nc2nc3cc4nc(NC(=O)CN5CCC(C)CC5)sc4cc3s2)CC1 | 20% | 100% | 70% | -26%
O=C(CN1CCN(c2ccc(F)cc2)CC1)Nc1nc2cc3nc(NC(=O)CN4CCN(c5ccc(F)cc5)CC4)sc3cc2s1 | 11% | 79% | 41% | 12%
CCCN(CCC)CC(=O)Nc1nc2cc3nc(NC(=O)CN(CCC)CCC)sc3cc2s1.Cl.Cl | 46% | 47% | 29% | -11%
O=C(CNC1CCCC1)Nc1nc2cc3nc(NC(=O)CNC4CCCC4)sc3cc2s1 | 13% | 70% | 43% | 10%
CCNC(=O)Nc1nc2cc3nc(NC(=O)NCC)sc3cc2s1 | 6% | 15% | 0% | -1%

Compound | Inhibition (Rattus norvegicus [1]) | inhibition in vivo at 50 mg/kg (Rattus norvegicus [2]) | inhibition in vivo at 50 mg/kg (Rattus norvegicus [3]) | Activity (Rattus norvegicus [4])
CCN(CC)CC(=O)Nc1nc2cc3nc(NC(=O)CN(CC)CC)sc3c(OC)c2s1 | 17% | 0% | 19% | 10%
Cc1c2nc(N)sc2c(C(=O)[O-])c2sc(N)nc12.[Na+] | 22% | 0% | 7% | -15%
CCN(CC)CC(=O)Nc1nc2cc3nc(NC(=O)CN4CCCCC4)sc3cc2s1 | 20% | 58% | 50% | -14%
Cl.Cl.O=C(CN1CCOCC1)Nc1nc2cc3nc(NC(=O)CN4CCOCC4)sc3cc2s1 | 17% | 21% | 18% | -21%
O=C(CN1CCC(c2ccccc2)CC1)Nc1nc2cc3nc(NC(=O)CN4CCC(c5ccccc5)CC4)sc3cc2s1 | 1% | 12% | 40% | -12%
O=C(CN1CCCCC1CCO)Nc1nc2cc3nc(NC(=O)CN4CCCCC4CCO)sc3cc2s1 (stereo not drawn) | 30% | 5% | 4% | -9%
O=C(CNC1CCCCC1)Nc1nc2cc3nc(NC(=O)CNC4CCCCC4)sc3cc2s1 | 20% | 59% | 3% | 8%
CCN(CC)CC(=O)Nc1nc2cc3nc(NC(=O)CN(CC)CC)sc3c(N)c2s1 | 53% | 38% | 26% | -35%
O=C(CN1CCCC(CO)C1)Nc1nc2cc3nc(NC(=O)CN4CCCC(CO)C4)sc3cc2s1 (stereo not drawn) | 16% | 47% | 25% | -4%
CCN(CC)CC(=O)N(C)c1nc2c(ccc3sc(N(C)C(=O)CN(CC)CC)nc32)s1 | 21% | 34% | 0% | 4%
CCN(CC)CC(=O)Nc1nc2c(s1)c(OC)c(Cl)c1nc(NC(=O)CN(CC)CC)sc12 | 17% | 8% | 38% | -11%
CCN(CC)CC(=O)Nc1nc2c(C)c3nc(NC(=O)CN(CC)CC)sc3c(Cl)c2s1 | 18% | 16% | 42% | -37%
CCN(CC)CCCC(C)Nc1nc2cc3nc(NC(C)CCCN(CC)CC)sc3cc2s1 (stereo not drawn) | 0% | 0% | 0% | -17%
O=C(CN1CCCCCC1)Nc1nc2cc3nc(NC(=O)CN4CCCCCC4)sc3cc2s1 | 0% | 27% | 26% | 
CCN(CC)CC(=O)N(CC)c1nc2cc3nc(N(CC)C(=O)CN(CC)CC)sc3c(Br)c2s1 | 16% | 0% | 0% | -16%
CC1CC(C)CN(CC(=O)Nc2nc3cc4nc(NC(=O)CN5CC(C)CC(C)C5)sc4cc3s2)C1 (stereo not drawn) | 15% | 11% | 29% | -3%
CCOC(=O)c1c2sc(N)nc2cc2nc(N)sc12 | 2% | 0% | 23% | -14%
CCN(CC)CC(=O)Nc1nc2c(ccc3nc(NC(=O)CN(CC)CC)sc32)s1.Cl.Cl | 0% | 36% | 2% | -20%
O=C(CN1CCSC1)Nc1nc2cc3nc(NC(=O)CN4CCSC4)sc3cc2s1 | 11% | 27% | 26% | 11%
O=C(CN1CCC(Cc2ccccc2)CC1)Nc1nc2cc3nc(NC(=O)CN4CCC(Cc5ccccc5)CC4)sc3cc2s1 | 9% | 13% | 15% | -16%
CC1CCCC1NCC(=O)Nc1nc2cc3nc(NC(=O)CNC4CCCC4C)sc3cc2s1 (stereo not drawn) | 36% | 0% | 0% | -22%
O=C(CN1CCN(c2ccc(Cl)cc2)CC1)Nc1nc2cc3nc(NC(=O)CN4CCN(c5ccc(Cl)cc5)CC4)sc3cc2s1 | 12% | 41% | 21% | 
